Activity calls are given as the source filed them. The rule behind the calls is not given here. Square brackets hold non-standard residues; d marks the D form. Peptide text beside a SMILES is read from it. * marks the point of attachment. Benzoyl(4-tBu) = CC(C)(C)c1ccc(C(=O)*)cc1; Lys(Et2) = CCN(CC)CCCC[C@H](N)C(=O)O
Columns and labels:
[1] = test system: PC-3; assay: Antiproliferative activity against human PC3 cells assessed as reduction in cell count at 30 uM measured after 72 hrs by DAPI-staining based microscopic method; format: functional
Method in brief: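 PC3 cells seeded at 400/well, adhered overnight, then given DMEM + 10% FBS with 30 µM compound or DMSO for 72 h; fixed in ice-cold methanol, rehydrated in PBS, nuclei stained with DAPI (0.05 µg/ml) and counted by high content microscopy; counts normalized to DMSO control (n ≥ 4).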

[2] = biological target: T1, Chromodomain Y-like protein 2 (Homo sapiens, UniProt Q8N8U2)
T1 sequence (Q8N8U2 whole entry): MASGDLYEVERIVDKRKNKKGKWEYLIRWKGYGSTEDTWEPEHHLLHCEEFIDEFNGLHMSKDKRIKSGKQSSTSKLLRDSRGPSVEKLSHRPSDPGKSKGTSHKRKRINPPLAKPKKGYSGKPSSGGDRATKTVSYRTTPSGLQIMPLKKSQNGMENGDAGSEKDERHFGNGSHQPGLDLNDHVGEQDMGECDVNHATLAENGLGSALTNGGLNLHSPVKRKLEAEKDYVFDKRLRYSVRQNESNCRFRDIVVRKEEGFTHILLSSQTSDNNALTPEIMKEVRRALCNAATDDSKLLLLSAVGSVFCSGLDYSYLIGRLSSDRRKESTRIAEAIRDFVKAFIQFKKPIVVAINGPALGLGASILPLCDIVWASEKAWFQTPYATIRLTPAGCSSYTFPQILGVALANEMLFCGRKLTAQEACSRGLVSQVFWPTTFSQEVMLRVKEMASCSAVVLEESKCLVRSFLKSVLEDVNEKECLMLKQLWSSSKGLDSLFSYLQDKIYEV

[3] = biological target: T2, Chromodomain Y-like protein (Homo sapiens, UniProt Q9Y232); assay: Binding affinity to human N-terminal GST-tagged CDYL1b chromodomain (1 to 78 residues) expressed in Escherichia coli Rosetta BL21(DE3)pLysS by ITC method
T2 sequence (Q9Y232 whole entry): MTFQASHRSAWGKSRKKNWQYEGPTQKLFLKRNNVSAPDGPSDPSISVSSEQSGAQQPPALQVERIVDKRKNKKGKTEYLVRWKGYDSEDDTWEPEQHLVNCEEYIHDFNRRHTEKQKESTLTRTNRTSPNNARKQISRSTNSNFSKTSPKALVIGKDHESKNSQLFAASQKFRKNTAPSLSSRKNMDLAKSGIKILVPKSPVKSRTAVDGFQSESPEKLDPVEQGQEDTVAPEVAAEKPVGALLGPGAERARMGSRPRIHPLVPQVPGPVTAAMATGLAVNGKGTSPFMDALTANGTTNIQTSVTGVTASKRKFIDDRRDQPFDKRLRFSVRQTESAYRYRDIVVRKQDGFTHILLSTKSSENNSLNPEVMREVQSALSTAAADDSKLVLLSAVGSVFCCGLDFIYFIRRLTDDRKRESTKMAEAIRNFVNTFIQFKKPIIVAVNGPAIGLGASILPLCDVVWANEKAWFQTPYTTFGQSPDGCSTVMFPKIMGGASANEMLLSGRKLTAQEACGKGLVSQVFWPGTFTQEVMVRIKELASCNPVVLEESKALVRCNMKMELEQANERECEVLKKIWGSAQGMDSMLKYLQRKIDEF

[4] = biological target: T3, Testis-specific chromodomain protein Y 1 (Homo sapiens, UniProt Q9Y6F8); assay: Binding affinity to human N-terminal GST-tagged CDY1 chromodomain (1 to 101 residues) expressed in Escherichia coli Rosetta BL21(DE3)pLysS by ITC method
T3 sequence (Q9Y6F8 whole entry): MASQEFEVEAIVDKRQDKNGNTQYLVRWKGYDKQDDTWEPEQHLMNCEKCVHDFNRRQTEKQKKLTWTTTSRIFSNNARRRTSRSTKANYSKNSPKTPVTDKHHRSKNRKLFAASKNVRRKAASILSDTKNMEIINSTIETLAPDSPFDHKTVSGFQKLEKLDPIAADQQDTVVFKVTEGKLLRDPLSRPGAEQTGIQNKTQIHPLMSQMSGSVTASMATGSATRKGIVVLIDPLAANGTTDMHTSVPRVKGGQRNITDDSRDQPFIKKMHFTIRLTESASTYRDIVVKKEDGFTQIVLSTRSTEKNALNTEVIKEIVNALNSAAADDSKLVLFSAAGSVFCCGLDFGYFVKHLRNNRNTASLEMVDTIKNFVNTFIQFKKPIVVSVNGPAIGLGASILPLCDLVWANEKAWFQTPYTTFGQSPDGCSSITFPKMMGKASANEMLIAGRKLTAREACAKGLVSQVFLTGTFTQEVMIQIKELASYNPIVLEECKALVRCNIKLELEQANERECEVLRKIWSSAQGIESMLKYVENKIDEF

[5] = biological target: T4, Chromobox protein homolog 8 (Homo sapiens, UniProt Q9HC52); assay: Binding affinity to human N-terminal his-tagged CBX8 chromodomain (8 to 61 residues) expressed in Escherichia coli Rosetta BL21(DE3)pLysS by ITC method
T4 sequence (Q9HC52 whole entry): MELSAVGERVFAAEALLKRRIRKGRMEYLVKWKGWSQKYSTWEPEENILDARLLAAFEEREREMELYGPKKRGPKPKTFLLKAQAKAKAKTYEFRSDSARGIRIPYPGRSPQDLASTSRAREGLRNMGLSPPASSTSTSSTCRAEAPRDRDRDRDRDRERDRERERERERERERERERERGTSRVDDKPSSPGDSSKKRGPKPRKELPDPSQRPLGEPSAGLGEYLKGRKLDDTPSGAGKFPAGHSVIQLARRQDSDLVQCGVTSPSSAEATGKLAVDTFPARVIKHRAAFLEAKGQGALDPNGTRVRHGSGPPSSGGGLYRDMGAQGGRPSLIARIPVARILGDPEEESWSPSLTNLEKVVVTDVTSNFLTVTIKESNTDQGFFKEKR

[6] = biological target: T5, Chromobox protein homolog 6 (Homo sapiens, UniProt O95503); assay: Binding affinity to human N-terminal his-tagged CBX6 chromodomain (8 to 65 residues) expressed in Escherichia coli Rosetta BL21(DE3)pLysS by ITC method
T5 sequence (O95503 whole entry): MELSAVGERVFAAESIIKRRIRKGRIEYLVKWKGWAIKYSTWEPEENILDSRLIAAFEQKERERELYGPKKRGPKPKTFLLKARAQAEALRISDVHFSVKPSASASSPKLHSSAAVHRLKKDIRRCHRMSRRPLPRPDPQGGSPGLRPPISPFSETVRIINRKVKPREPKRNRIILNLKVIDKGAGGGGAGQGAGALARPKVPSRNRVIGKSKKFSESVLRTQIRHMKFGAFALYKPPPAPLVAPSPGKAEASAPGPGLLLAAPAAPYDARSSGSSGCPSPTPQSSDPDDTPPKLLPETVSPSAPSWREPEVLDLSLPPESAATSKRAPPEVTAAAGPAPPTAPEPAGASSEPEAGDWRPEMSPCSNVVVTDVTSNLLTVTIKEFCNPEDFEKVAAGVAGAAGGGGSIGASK

[7] = biological target: T6, Chromobox protein homolog 2 (Homo sapiens, UniProt Q14781); assay: Binding affinity to human N-terminal his-tagged CBX2 chromodomain (9 to 66 residues) expressed in Escherichia coli Rosetta BL21(DE3)pLysS by ITC method
T6 sequence (Q14781 whole entry): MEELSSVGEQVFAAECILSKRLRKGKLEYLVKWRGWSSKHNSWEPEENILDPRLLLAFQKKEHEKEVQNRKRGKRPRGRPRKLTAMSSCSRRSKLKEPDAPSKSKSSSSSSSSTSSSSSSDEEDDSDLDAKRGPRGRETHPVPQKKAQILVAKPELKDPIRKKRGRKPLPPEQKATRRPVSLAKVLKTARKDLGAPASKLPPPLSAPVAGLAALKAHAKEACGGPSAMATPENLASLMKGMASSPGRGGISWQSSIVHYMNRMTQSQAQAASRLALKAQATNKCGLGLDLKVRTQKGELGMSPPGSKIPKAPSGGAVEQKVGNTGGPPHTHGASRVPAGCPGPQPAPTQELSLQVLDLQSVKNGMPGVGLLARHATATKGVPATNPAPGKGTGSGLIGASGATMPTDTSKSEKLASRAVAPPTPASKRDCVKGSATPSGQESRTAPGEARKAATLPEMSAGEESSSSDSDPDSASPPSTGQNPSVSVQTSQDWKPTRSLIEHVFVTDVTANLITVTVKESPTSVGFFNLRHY

[8] = biological target: Chromobox protein homolog 5 (Homo sapiens, UniProt P45973); assay: Binding affinity to CBX5 chromodomain (unknown origin) by ITC method
Sequence of Chromobox protein homolog 5 (P45973 whole entry): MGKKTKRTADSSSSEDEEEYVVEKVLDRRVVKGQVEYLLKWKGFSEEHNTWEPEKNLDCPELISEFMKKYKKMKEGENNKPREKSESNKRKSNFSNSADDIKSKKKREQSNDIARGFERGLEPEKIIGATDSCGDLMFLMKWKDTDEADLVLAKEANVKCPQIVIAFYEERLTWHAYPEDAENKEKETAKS

[9] = biological target: Chromobox protein homolog 1 (Homo sapiens, UniProt P83916); assay: Binding affinity to CBX1 chromodomain (unknown origin) by ITC method
Sequence of Chromobox protein homolog 1 (P83916 whole entry): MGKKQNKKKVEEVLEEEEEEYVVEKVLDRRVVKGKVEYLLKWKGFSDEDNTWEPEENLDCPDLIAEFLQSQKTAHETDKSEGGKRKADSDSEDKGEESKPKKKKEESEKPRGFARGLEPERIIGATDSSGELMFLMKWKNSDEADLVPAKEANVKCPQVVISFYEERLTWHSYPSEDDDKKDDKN

[10] = biological target: Chromobox protein homolog 3 (Homo sapiens, UniProt Q13185); assay: Binding affinity to CBX3 chromodomain (unknown origin) by ITC method
Sequence of Chromobox protein homolog 3 (Q13185 whole entry): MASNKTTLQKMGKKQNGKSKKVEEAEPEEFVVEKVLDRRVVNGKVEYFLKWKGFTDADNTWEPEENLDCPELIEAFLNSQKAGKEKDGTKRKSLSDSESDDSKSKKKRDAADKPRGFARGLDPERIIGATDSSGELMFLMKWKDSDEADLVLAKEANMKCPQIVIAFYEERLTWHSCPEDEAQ

SMILES: CCN(CC)CCCC[C@H](NC(=O)[C@H](CC(C)C)NC(=O)[C@H](C)NC(=O)[C@H](Cc1ccccc1)NC(=O)c1ccc(C(C)(C)C)cc1)C(=O)N[C@@H](CO)C(=O)OC ({Benzoyl(4-tBu)}-FAL[Lys(Et2)]S-OMe)
- Activity [1]: Active
- Kd [2]: 0.85 µM
- Kd [3]: 0.91 µM
- Kd [4]: 6.3 µM
- Kd [5]: 1.2 µM
- Kd [6]: 0.61 µM
- Kd [7]: 1.8 µM
- Kd [8]: > 100 µM
- Kd [9]: > 100 µM
- Kd [10]: > 100 µM

— ChEMBL document CHEMBL3856243, “Structure-Activity Relationships and Kinetic Studies of Peptidic Antagonists of CBX Chromodomains” (J Med Chem, 2016)
